Eight molecules from ChEMBL document CHEMBL3351552, “Structure-activity profiles of novel 6-substituted pyrrolo[2,3-d]pyrimidine thienoyl antifolates with modified amino acids for cellular uptake by folate receptors α and β and the proton-coupled folate transporter” (J Med Chem, 2014) can be followed below.

Activity calls are given as the source filed them. The calls are words filed in the database; no cut-off is given here.

One may read the IC50 as the concentration needed to halve the response being measured. The term inhibition denotes how much of the control response was suppressed. As a reminder, the Ki is the equilibrium dissociation constant of an inhibitor or competing ligand from its target.

Assay [1] deals with KB. The assay can be described thus: Cytotoxicity against human KB cells assessed as cell growth inhibition incubated up to 96 hrs in presence of 200 nM folic acid by Celltiter-blue cell viability assay. In kind it is functional, cell-based. The method, boiled down: (§1)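 Cells plated at ~2500–5000/well in folate-free RPMI with 10% dialyzed FBS, antibiotics, 2 nM LCV and 2 mM L-glutamine, exposed to a range of drug concentrations. RT16 were pre-cultured 3 days in folate-free RPMI. FR dependence was tested in parallel wells containing 200 nM folic acid. Incubation up to 96 h, CellTiter-Blue fluorescence read-out. IC50 taken versus untreated cells.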
Background: Alamar Blue is a resazurin reagent that responds to reducing activity.

In assay [2] the target is Folate receptor alpha (Homo sapiens) (UniProt P15328). The assay can be described thus: Inhibition of [3H]folic acid binding to FRalpha (unknown origin) expressed in Chinese hamster RT16 cells. It is filed as cell-based. The method, boiled down:
(§2)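 RT16 (FRα) or D4 (FRβ) CHO cells (~5 × 10^6) were stripped of bound folate with pH 3.5 acetate/saline, then washed in ice-cold HEPES-buffered saline pH 7.4. Cells were incubated 15 min at 0 °C with 50 nM [3H]folic acid (0.5 Ci/mmol) plus 0–1000 nM unlabeled competitor. Cells were rinsed cold, NaOH-solubilized, and counts normalized to protein. […] Mean ± SE, n=3.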

In assay [3] the target is Folate receptor beta (Homo sapiens) (UniProt P14207). The assay can be described thus: Inhibition of [3H]folic acid binding to FRbeta (unknown origin) expressed in Chinese hamster D4 cells. In kind it is cell-based. The method, boiled down:
as §2

For assay [4], the target named is T1, Proton-coupled folate transporter (Homo sapiens) (UniProt Q96NT5).
T1 sequence (whole entry): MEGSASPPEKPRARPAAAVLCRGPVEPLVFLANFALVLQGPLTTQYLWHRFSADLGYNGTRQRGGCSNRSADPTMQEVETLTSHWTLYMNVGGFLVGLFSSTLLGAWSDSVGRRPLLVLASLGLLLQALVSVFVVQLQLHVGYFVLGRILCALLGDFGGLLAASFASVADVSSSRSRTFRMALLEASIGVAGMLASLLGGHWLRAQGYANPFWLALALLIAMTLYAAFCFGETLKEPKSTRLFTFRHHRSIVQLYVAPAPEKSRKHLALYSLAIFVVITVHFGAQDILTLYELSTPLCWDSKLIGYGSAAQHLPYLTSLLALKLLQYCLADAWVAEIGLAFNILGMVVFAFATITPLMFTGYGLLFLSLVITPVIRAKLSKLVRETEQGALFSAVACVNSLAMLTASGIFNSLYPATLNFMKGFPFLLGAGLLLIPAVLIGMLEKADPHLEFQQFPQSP
Description: Inhibition of PCFT (unknown origin) expressed in Chinese hamster R2/PCFT4 cells assessed as reduction in PCFT-mediated [3H]MTX transport at 10 uM at pH 5.5 and 37 degC incubated for 5 mins. It is filed as cell-based. The method, boiled down:
(§3)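 Uptake was quenched with ice-cold DPBS, cells washed and solubilized in 0.5 N NaOH. Radioactivity was expressed per mg protein and normalized to untreated controls. Mean ± SE of three experiments.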

The target in assay [5] is T1, Proton-coupled folate transporter (Homo sapiens). Description: Inhibition of PCFT (unknown origin) expressed in Chinese hamster R2/PCFT4 cells assessed as reduction in PCFT-mediated [3H]MTX transport at 10 uM at pH 6.8 and 37 degC incubated for 5 mins. In kind it is cell-based. The method, boiled down:
as §3

Assay [6] shares this target. The assay can be described thus: Inhibition of PCFT (unknown origin) expressed in Chinese hamster R2/PCFT4 cells assessed as reduction in PCFT-mediated [3H]MTX transport at 1 uM at pH 5.5 and 37 degC incubated for 5 mins. In kind it is cell-based. The method, boiled down:
as §3

For assay [7], the target named is T2, Proton-coupled folate transporter (Homo sapiens, UniProt Q96NT5).
T2 sequence (Q96NT5 whole entry): T1 sequence (whole entry)
Description: Inhibition of PCFT (unknown origin) expressed in Chinese hamster R2/PCFT4 cells assessed as reduction in PCFT-mediated [3H]MTX transport at pH 5.5 and 37 degC incubated for 5 mins. It is filed as cell-based.

The subject of assay [8] is R2. Description: Cytotoxicity against Chinese hamster R2 cells assessed as cell growth inhibition incubated up to 96 hrs by Celltiter-blue cell viability assay. The settings on record: Cricetulus griseus, R2, 96 h. In kind it is cell-based.
The subject of assay [9] is R2. The assay can be described thus: Cytotoxicity against Chinese hamster R2 cells expressing empty vector assessed as cell growth inhibition incubated up to 96 hrs by Celltiter-blue cell viability assay. It is filed as cell-based, Cricetulus griseus. The settings on record: R2, 96 h.
The test system of assay [10] is KB. The assay can be described thus: Cytotoxicity against human KB cells assessed as cell growth inhibition incubated up to 96 hrs by Celltiter-blue cell viability assay. It is filed as functional, cell-based. Summed up:
as §1

For assay [11], the system named is KB. The assay can be described thus: Cytotoxicity against human KB cells assessed as cell growth inhibition incubated up to 96 hrs in presence of 60 uM adenosine by Celltiter-blue cell viability assay. In kind it is functional, cell-based. Summed up:
(§4)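 KB cells grown in complete folate-free RPMI 1640 with 2 nM LCV over a range of drug concentrations, with added thymidine (10 μM), adenosine (60 μM) or AICA (320 μM) as protecting agents. After up to 96 h, density measured by CellTiter-Blue fluorescence and normalized to drug-free cells. Experiments run in triplicate.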

The subject of assay [12] is KB. Description: Cytotoxicity against human KB cells assessed as cell growth inhibition incubated up to 96 hrs in presence of 10 uM thymidine by Celltiter-blue cell viability assay. It is filed as functional, cell-based. Summed up: as §4
Assay [13] relates to KB. The assay can be described thus: Cytotoxicity against human KB cells assessed as cell growth inhibition incubated up to 96 hrs in presence of 320 uM AICA by Celltiter-blue cell viability assay. It is filed as functional, cell-based. Summed up:
as §4

Assay [14] has as its target T1, Proton-coupled folate transporter (Homo sapiens). The assay can be described thus: Inhibition of PCFT (unknown origin) expressed in Chinese hamster R2/PCFT4 cells assessed as reduction in PCFT-mediated [3H]MTX transport at 1 uM at pH 6.8 and 37 degC incubated for 5 mins. In kind it is cell-based. The method, boiled down:
as §3

Chain of Folate receptor alpha (Homo sapiens) (P15328 25-234 limits assumed): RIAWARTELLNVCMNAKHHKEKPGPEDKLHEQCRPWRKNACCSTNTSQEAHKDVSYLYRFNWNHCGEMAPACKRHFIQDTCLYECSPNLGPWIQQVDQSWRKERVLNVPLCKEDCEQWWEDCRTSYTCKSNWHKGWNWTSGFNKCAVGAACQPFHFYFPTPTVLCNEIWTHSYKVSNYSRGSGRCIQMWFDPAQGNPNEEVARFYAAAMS
Chain of Folate receptor beta (Homo sapiens) (P14207 17-230 limits assumed): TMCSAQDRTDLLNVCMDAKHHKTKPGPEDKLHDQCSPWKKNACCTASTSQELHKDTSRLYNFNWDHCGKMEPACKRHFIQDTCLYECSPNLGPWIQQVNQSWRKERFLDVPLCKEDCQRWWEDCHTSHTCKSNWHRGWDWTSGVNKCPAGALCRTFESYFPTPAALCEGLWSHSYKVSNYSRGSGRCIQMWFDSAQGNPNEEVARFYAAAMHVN

As to `CCC[C@H](NC(=O)c1ccc(CCCc2cc3c(=O)[nH]c(N)nc3[nH]2)s1)C(=O)O`, the IC50 in [1], in [8], in assay [9] and in assay [10] was greater than 1000 nM throughout. For the same molecule, the inhibition result in assay [2] and in assay [3] was “Active” each time. Further, the inhibition was 70% in assay [4], 30% in [5] and 25% in [6]. Further, the Ki in [7] is 2900 nM.

For `Nc1nc2[nH]c(CCCc3ccc(C(=O)NCCCC(=O)O)s3)cc2c(=O)[nH]1`, the IC50 in assay [1], in [8], in assay [9] and in assay [10] was greater than 1000 nM in each case. In addition, the inhibition entry in [2] and in [3] was “Active” in each case.

With `Nc1nc2[nH]c(CCCc3ccc(C(=O)N[C@@H](CC(=O)O)C(=O)O)s3)cc2c(=O)[nH]1`, the IC50 in assay [1], in assay [8], in [9] and in assay [10] was greater than 1000 nM in each case. Also, the inhibition entry in assay [2] and in [3] was “Active” each time.

Take `Nc1nc2[nH]c(CCCc3ccc(C(=O)O)s3)cc2c(=O)[nH]1`: the IC50 in assay [1], in assay [8], in assay [9] and in assay [10] was greater than 1000 nM in each case. The inhibition result in assay [2] and in assay [3] was “Active” in each case.

On to `CN(Cc1cnc2nc(N)nc(N)c2n1)c1ccc(C(=O)N[C@@H](CCC(=O)O)C(=O)O)cc1` [METHOTREXATE], for which the inhibition entry in assay [2] and in [3] was “inactive” in each case. In addition, the IC50 in assay [9] is greater than 1000 nM.

Regarding `Nc1nc(=O)c2nc(CNc3ccc(C(=O)N[C@@H](CCC(=O)O)C(=O)O)cc3)cnc2[nH]1`, the inhibition entry in assay [2] and in assay [3] was “Active” in each case.

For `Nc1nc2[nH]c(CCCc3ccc(C(=O)N[C@@H](CCCC(=O)O)C(=O)O)s3)cc2c(=O)[nH]1`, the IC50 in assay [1] was greater than 1000 nM; in assay [8], greater than 1000 nM; in [9], greater than 1000 nM; in assay [10], 9 nM. The inhibition result in [2] and in assay [3] was “Active” throughout. The “growth inhibition (GI)” value in assay [11] and in assay [13] was “inactive” throughout. Moreover, the inhibition in assay [4] was determined as 75%; in assay [5], 30%; in [6], 10%. In assay [7], the Ki turned out to be 1600 nM. Besides, the “growth inhibition (GI)” value in assay [12] is “Active”.

`Nc1nc2[nH]c(CCCc3ccc(C(=O)N[C@@H](CCC(=O)O)C(=O)O)s3)cc2c(=O)[nH]1`: in [1], the half-inhibitory concentration (IC50) is greater than 1000 nM. In addition, the inhibition result in assay [2] and in assay [3] was “Active” throughout. Besides, the “growth inhibition (GI)” value in assay [11] and in [13] was “inactive” in each case. For the same molecule, the inhibition in assay [4] is 95%; in [5] it was 70%; in assay [6], 80%; in [14], 20%. The “growth inhibition (GI)” value in assay [12] was “Active”.
